Experiment [1] deals with T1, Alpha-1A adrenergic receptor (Oryctolagus cuniculus) (UniProt O02824).
T1 sequence (whole entry): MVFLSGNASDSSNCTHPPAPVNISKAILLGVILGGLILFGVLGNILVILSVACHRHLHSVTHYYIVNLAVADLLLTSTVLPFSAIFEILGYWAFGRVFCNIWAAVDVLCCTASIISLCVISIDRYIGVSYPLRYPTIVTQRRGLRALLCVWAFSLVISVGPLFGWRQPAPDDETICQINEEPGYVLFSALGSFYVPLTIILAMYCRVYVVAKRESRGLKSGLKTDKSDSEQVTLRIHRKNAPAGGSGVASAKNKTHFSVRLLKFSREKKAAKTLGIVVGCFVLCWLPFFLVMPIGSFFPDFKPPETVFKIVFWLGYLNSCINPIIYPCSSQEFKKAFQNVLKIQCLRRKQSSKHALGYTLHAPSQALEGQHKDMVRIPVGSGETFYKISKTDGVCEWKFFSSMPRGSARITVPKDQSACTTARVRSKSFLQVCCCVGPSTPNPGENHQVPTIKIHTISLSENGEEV
Description: Binding affinity to rabbit aorta adrenergic alpha1A receptor assessed as inhibition of phenylephrine-induced constriction after 30 mins. In outline: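 Rabbit aortic rings (3–4 mm) held in organ bath under 20 mN resting tension, equilibrated 30 min. Cumulative phenylephrine curves (5 × 10⁻⁹–5 × 10⁻⁴ M) run without or with 30 μM antagonist after 30 min preincubation. EC50 from non-linear sigmoidal fit per experiment; concentration ratio r gives KB via Schild equation r − 1 = [B]/KB. Mean ± S.E.M of 4–6 experiments.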

A further experiment concerns Oryctolagus cuniculus. Description: Hypotensive activity in New Zealand albino rabbit adrenergic alpha1 receptor assessed as inhibition of phenylephrine-induced rabbit systemic vascular resistance at 100 ug/kg, iv administered as bolus dose. It counts as functional, organism-based. Summed up: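 Anaesthetised New Zealand albino rabbits of either sex (3.0 kg), given pentobarbital 40 mg/kg i.v. plus a 5 mg/kg top-up, tracheotomised, ventilated with room air and paralysed with pancuronium 1 mg/kg i.v. After 15–30 min stabilisation, phenylephrine dose-response curves (0.1–100 μg/kg, i.v.) were run with or without test compound given i.v. (0.1–100 μg/kg). Recording was continuous over 30 min. Systemic vascular resistance = MAP/cardiac output × 80 (dyn s/cm⁵).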

For a further experiment, the species on record is Rattus norvegicus. Nature of the experiment: Selectivity ratio of Ki for rat liver adrenergic alpha1B receptor to Ki for rat salivary gland adrenergic alpha 1A. In outline: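 [3H]-prazosin competition binding on rat liver membranes (α1B) and rat salivary gland membranes (α1A), about 150 µg protein, 45 min at 25 °C in 50 mM TRIS-HCl with 1 mM EDTA, pH 7.4. Radioligand was 0.1 nM (liver) or 0.06 nM (salivary). […] Filtration, then scintillation counting. Ki from IC50 by Cheng–Prusoff; ratio of the two Ki values.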

The target in experiment [2] is T2, Alpha-1A adrenergic receptor (Rattus norvegicus, UniProt P43140).
T2 sequence (P43140 whole entry): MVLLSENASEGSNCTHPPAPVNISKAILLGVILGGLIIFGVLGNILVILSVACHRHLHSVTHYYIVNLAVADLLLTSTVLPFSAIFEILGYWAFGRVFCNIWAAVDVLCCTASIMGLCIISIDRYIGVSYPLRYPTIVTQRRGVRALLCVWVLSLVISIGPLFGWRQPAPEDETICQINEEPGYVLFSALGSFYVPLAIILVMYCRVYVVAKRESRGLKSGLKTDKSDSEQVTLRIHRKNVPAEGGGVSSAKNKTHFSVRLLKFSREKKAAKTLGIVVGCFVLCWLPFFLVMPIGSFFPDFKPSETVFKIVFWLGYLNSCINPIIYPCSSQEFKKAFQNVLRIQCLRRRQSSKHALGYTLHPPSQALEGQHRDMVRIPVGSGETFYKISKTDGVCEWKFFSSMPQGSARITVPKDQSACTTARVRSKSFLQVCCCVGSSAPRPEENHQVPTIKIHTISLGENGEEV
Nature of the experiment: Displacement of [3H]prazosin from rat salivary gland adrenergic alpha 1A receptor after 45 mins by liquid scintillation counter. For orientation: In a radioligand displacement assay an active substance lowers the binding of a labelled ligand.

The target in experiment [3] is T3, Alpha-1D adrenergic receptor (Rattus norvegicus) (UniProt P23944).
T3 sequence (whole entry): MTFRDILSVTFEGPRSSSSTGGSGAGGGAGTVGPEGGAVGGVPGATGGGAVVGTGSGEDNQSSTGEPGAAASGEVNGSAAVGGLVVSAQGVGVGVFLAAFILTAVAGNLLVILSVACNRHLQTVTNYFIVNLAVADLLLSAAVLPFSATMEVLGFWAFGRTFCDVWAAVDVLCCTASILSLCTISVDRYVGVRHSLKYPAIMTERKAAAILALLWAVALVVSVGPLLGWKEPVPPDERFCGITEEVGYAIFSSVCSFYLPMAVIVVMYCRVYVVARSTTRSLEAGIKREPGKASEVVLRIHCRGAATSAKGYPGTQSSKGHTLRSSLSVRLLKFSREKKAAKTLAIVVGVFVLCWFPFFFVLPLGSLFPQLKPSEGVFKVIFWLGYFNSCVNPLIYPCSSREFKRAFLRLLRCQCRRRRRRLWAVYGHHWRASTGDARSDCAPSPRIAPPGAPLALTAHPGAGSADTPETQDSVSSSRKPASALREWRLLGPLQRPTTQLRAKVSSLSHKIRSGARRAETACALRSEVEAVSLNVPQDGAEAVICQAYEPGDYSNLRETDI
Conditions: Thoracic aorta.

Experiment [4] concerns the target T4, Alpha-1B adrenergic receptor (Rattus norvegicus, UniProt P15823).
T4 sequence (P15823 whole entry): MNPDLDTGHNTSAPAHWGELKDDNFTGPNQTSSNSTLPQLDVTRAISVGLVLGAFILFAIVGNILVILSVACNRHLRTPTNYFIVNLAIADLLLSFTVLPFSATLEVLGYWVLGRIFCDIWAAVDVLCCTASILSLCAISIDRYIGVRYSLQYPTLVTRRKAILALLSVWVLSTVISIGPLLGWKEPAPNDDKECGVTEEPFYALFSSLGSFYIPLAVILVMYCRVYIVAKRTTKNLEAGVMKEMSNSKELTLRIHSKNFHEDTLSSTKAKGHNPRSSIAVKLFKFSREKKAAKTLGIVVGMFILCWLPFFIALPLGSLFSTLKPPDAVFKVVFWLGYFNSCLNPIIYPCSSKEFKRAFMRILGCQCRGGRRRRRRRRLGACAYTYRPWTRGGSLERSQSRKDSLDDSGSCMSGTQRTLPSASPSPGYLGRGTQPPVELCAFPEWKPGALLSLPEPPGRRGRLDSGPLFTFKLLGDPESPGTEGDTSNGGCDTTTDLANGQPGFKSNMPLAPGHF
Nature of the experiment: Displacement of [3H]prazosin from rat liver adrenergic alpha1B receptor after 45 mins by liquid scintillation counter.

Experiment [5] concerns the target T1, Alpha-1A adrenergic receptor (Oryctolagus cuniculus). Description: Ratio of BMY7378 KB to compound KB for rabbit aorta adrenergic alpha1A receptor assessed as inhibition of phenylephrine-induced constriction after 30 mins.
The target of experiment [6] is T5, Alpha-1D adrenergic receptor (Rattus norvegicus, UniProt P23944).
T5 sequence (P23944 whole entry): T3 sequence (whole entry)
Description: Antagonist activity at adrenergic alpha 1D receptor in rat thoracic aorta assessed as inhibition of noradrenaline-induced contraction after 1 hr. It is filed as functional, tissue-based. The settings on record: read-out: pA2 (converted).

Calls of active or inactive are those of the source. The calls are words filed in the database; no cut-off is given here.

What is called IC50 is the point on the concentration scale where inhibition reaches its midpoint. Read a low IC50 as inhibition by little substance. The pKb is −log10 of the Kb, conventionally taken in molar units. A higher pKb goes with a low Kb. What is called Ki is the equilibrium dissociation constant of an inhibitor or competing ligand from its target.

Take `Fc1ccc(N2CCN(CCc3ccc4c(c3)OCO4)CC2)cc1`: the Kb in experiment [1] worked out at 410 nM.
The same measure, in the same setting: next, `c1ccc(N2CCN(Cc3ccc4c(c3)OCO4)CC2)cc1`: 25000 nM.
In the case of `COc1ccccc1N1CCN(CCc2ccc3c(c2)OCO3)CC1`, the inhibition result in the experiment with Oryctolagus cuniculus is “Active”. In the experiment filed under Rattus norvegicus, the Ratio Ki turned out to be 40. In addition, the IC50 is 0.269 nM in experiment [2] and 6.03 nM in experiment [4]. The Kb is 18 nM in experiment [1] and 0.0251 nM in experiment [6]. Besides, the pKb in experiment [3] stood at 10.3. Besides, in experiment [4], the Ki worked out at 5.55 nM. Besides, the Ratio in experiment [5] was found to be 80.
For the compound `c1ccc(N2CCN(CCOc3ccc4c(c3)OCO4)CC2)cc1`, the Kb in experiment [1] amounted to 10300 nM.
For `COc1ccccc1N1CCN(CCCc2ccc3c(c2)OCO3)CC1`, the Kb in experiment [1] was determined as 130 nM.
On to `COc1cc2nc(N3CCN(C(=O)c4ccco4)CC3)nc(N)c2cc1OC`, for which the inhibition result with Oryctolagus cuniculus is “Active”.
In the case of `COc1ccc(N2CCN(CCc3ccc4c(c3)OCO4)CC2)cc1`, in experiment [1], the Kb came out at 870 nM.
On the same count and under the same terms, as for `c1ccc(CCCCN2CCN(c3ccccc3)CC2)cc1`, the figure is 1420 nM; as for `Clc1ccc(N2CCN(CCc3ccc4c(c3)OCO4)CC2)cc1`, 1240 nM.
On the same count and under the same terms, next, `c1ccc(N2CCN(CCc3ccc4c(c3)OCO4)CC2)cc1`: 270 nM.
Regarding `c1ccc(N2CCN(CCCOc3ccc4c(c3)OCO4)CC2)cc1`, in experiment [1], the Kb was 27500 nM.
Still for that read-out and setting: as for `c1ccc(CN2CCN(c3ccccc3)CC2)cc1`, the figure is 25000 nM; as for `c1ccc(CCN2CCN(c3ccccc3)CC2)cc1`, 1460 nM; as for `c1ccc(CCCN2CCN(c3ccccc3)CC2)cc1`, 9380 nM.
The same measure, in the same setting: as for `c1ccc(OCCN2CCN(c3ccccc3)CC2)cc1`, the figure is 7320 nM; as for `c1ccc(N2CCN(CCCCc3ccc4c(c3)OCO4)CC2)cc1`, 9380 nM; as for `COc1ccccc1N1CCN(CCN2C(=O)CC3(CCCC3)CC2=O)CC1`, 1450 nM.
As to `c1ccc(N2CCN(CCCc3ccc4c(c3)OCO4)CC2)cc1`, the Kb in experiment [1] amounted to 3800 nM.

The values are drawn from ChEMBL document CHEMBL2150896, “Discovery of LASSBio-772, a 1,3-benzodioxole N-phenylpiperazine derivative with potent alpha 1A/D-adrenergic receptor blocking properties” (Eur J Med Chem, 2011).
